From ChEMBL document CHEMBL3525900, “Pharmacokinetics, distribution, and metabolism of [14C]sunitinib in rats, monkeys, and humans” (Drug Metab Dispos, 2012)

How the values were obtained:
Cynomolgus monkey [1] = assay: Cmax as total radioactivity in male cynomolgus monkey plasma at 6 mg/kg, po administered as single dose by LC/MS/MS analysis; type: ADME, organism-based, Macaca fascicularis; design: dose 6 mg/kg, dosed compound name [14C]Sunitinib, route oral; settings: in vivo
How it was run: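 Cynomolgus monkeys of both sexes received one oral gavage of [14C]sunitinib L-malate at 6 mg/kg (37 µCi/kg). Femoral-vein blood was taken into heparin from 0.5 to 336 h. Plasma was kept cold and protected from light, then stored at -80 °C. Total radioactivity was by scintillation counting and sunitinib by methanol-extraction LC-MS-MS. Cmax was from raw data, t½ from the log-linear terminal slope, AUC(0-∞) by linear trapezoidal rule.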

[2] = Drug concentration in male Lister Hooded pigmented rat skeletal muscle assessed as radioactivity per gram of tissue at 20 mg/kg administered as single dose via gastric gavage measured after 24 hrs by autoradiographic analysis; type: ADME, organism-based; design: dose 20 mg/kg, dosed compound name [14C]Sunitinib; settings: in vivo, po
[3] = Drug concentration in male Lister Hooded pigmented rat bone marrow assessed as radioactivity per gram of tissue at 20 mg/kg administered as single dose via gastric gavage measured after 168 hrs by autoradiographic analysis; type: ADME, organism-based; design: dose 20 mg/kg, dosed compound name [14C]Sunitinib; settings: in vivo, po
Cynomolgus monkey [4] = assay: Total drug recovery in male cynomolgus monkey at 6 mg/kg, po administered as single dose during 0 to 336 hrs by liquid scintillation counting; type: ADME, organism-based, Macaca fascicularis; design: dose 6 mg/kg, dosed compound name [14C]Sunitinib, route oral; settings: in vivo
[5] = Drug concentration in male Lister Hooded pigmented rat eye assessed as radioactivity per gram of tissue at 20 mg/kg administered as single dose via gastric gavage measured after 72 hrs by autoradiographic analysis; type: ADME, organism-based; design: dose 20 mg/kg, dosed compound name [14C]Sunitinib; settings: in vivo, po
Lung [6] = assay: Drug concentration in female albino rat lung assessed as radioactivity per gram of tissue at 20 mg/kg administered as single dose via gastric gavage measured after 3 hrs by autoradiographic analysis; type: ADME, organism-based; design: dose 20 mg/kg, dosed compound name [14C]Sunitinib; settings: in vivo, po
How it was run: (§1)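 Sprague Dawley albino rats, ca 7-8 weeks old, dosed once by gastric gavage with [14C]sunitinib L-malate (15 mg freebase/kg, 100 µCi/kg). One male and one female killed by CO2 at 3, 6, 24, 72 and 168 h. Carcasses frozen in solid CO2/hexane, embedded and cut into 30 µm sagittal sections, then freeze-dried. Radioactivity quantified by whole-body autoradiography against standards by regression, background subtracted.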

Adrenal = assay: Drug concentration in male Lister Hooded pigmented rat adrenal assessed as radioactivity per gram of tissue at 20 mg/kg administered as single dose via gastric gavage measured after 24 hrs by autoradiographic analysis; type: ADME, organism-based; design: dose 20 mg/kg, dosed compound name [14C]Sunitinib; settings: in vivo, po
[7] = Drug concentration in female Lister Hooded pigmented rat uveal tract assessed as radioactivity per gram of tissue at 20 mg/kg administered as single dose via gastric gavage measured after 24 hrs by autoradiographic analysis; type: ADME, organism-based; design: dose 20 mg/kg, dosed compound name [14C]Sunitinib; settings: in vivo, po
How it was run: (§2)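 Lister Hooded (pigmented) rats, ca 7-8 weeks old, acclimated 7 days, given [14C]sunitinib L-malate by gastric gavage at 20 mg/kg (15 mg freebase/kg, 100 µCi/kg). One male and one female killed by CO2 at 24, 72, 168 and 336 h. Carcasses frozen in solid CO2/hexane and embedded in frozen cellulose. 30 µm sagittal cryosections were freeze-dried. Tissue radioactivity measured by quantitative whole-body autoradiography against calibration standards, with background subtracted.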

Lung [8] = assay: Drug concentration in female Lister Hooded pigmented rat lung assessed as radioactivity per gram of tissue at 20 mg/kg administered as single dose via gastric gavage measured after 24 hrs by autoradiographic analysis; type: ADME, organism-based; design: dose 20 mg/kg, dosed compound name [14C]Sunitinib; settings: in vivo, po; how it was run: as §2
[9] = Drug concentration in female albino rat salivary gland assessed as radioactivity per gram of tissue at 20 mg/kg administered as single dose via gastric gavage measured after 24 hrs by autoradiographic analysis; type: ADME, organism-based; design: dose 20 mg/kg, dosed compound name [14C]Sunitinib; settings: in vivo, po; how it was run: as §1
[10] = Drug concentration in female Lister Hooded pigmented rat eye assessed as radioactivity per gram of tissue at 20 mg/kg administered as single dose via gastric gavage measured after 168 hrs by autoradiographic analysis; type: ADME, organism-based; design: dose 20 mg/kg, dosed compound name [14C]Sunitinib; settings: in vivo, po; how it was run: as §2
[11] = Drug concentration in male albino rat thyroid gland assessed as radioactivity per gram of tissue at 20 mg/kg administered as single dose via gastric gavage measured after 3 hrs by autoradiographic analysis; type: ADME, organism-based; design: dose 20 mg/kg, dosed compound name [14C]Sunitinib; settings: in vivo, po
Heart = assay: Drug concentration in female albino rat heart assessed as radioactivity per gram of tissue at 20 mg/kg administered as single dose via gastric gavage measured after 3 hrs by autoradiographic analysis; type: ADME, organism-based; design: dose 20 mg/kg, dosed compound name [14C]Sunitinib; settings: in vivo, po; how it was run: as §1
[12] = Drug concentration in female albino rat preputial gland assessed as radioactivity per gram of tissue at 20 mg/kg administered as single dose via gastric gavage measured after 24 hrs by autoradiographic analysis; type: ADME, organism-based; design: dose 20 mg/kg, dosed compound name [14C]Sunitinib; settings: in vivo, po; how it was run: as §1
Homo sapiens = assay: AUC (0 to infinity) as total radioactivity in human plasma at 50 mg, po administered as single dose […] by LC/MS/MS analysis; type: ADME, organism-based; design: dose 50 mg, time infinity, route oral, dosed compound name [14C]Sunitinib; settings: in vivo
How it was run: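 Open-label phase I study in 8 subjects given one 50 mg oral dose of [14C]sunitinib (100 µCi). Plasma total radioactivity was counted by scintillation on triplicate 0.25 mL aliquots. Sunitinib was quantified by LC-MS-MS. Noncompartmental analysis: Cmax read directly, terminal t½ = ln(2)/slope of the log-concentration regression, AUC by linear trapezoidal rule to the last detectable concentration.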

Rattus norvegicus = assay: AUC (0 to infinity) as total radioactivity in male Sprague-Dawley rat plasma at 15 mg/kg, po administered as single dose by LC/MS/MS analysis; type: ADME, organism-based; design: time infinity, dose 15 mg/kg, dosed compound name [14C]Sunitinib, route oral; settings: in vivo
How it was run: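 Single dose of [14C]sunitinib L-malate as free base, 50 µCi/kg. IV dose was 5 mg/kg by tail vein in 5 females. Oral dose was 15 mg/kg by gavage in 3 females and 3 males. Total radioactivity was by scintillation counting. […] Cmax was read from raw data, t½ by log-linear regression, AUC by linear trapezoidal rule.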

[13] = Drug concentration in female albino rat preputial gland assessed as radioactivity per gram of tissue at 20 mg/kg administered as single dose via gastric gavage measured after 72 hrs by autoradiographic analysis; type: ADME, organism-based; design: dose 20 mg/kg, dosed compound name [14C]Sunitinib; settings: in vivo, po; how it was run: as §1
Blood = assay: Drug concentration in female albino rat blood assessed as radioactivity per gram of tissue at 20 mg/kg administered as single dose via gastric gavage measured after 24 hrs by autoradiographic analysis; type: ADME, organism-based; design: dose 20 mg/kg, dosed compound name [14C]Sunitinib; settings: in vivo, po
How it was run: (§3)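 Sprague Dawley (albino) rats, ca 7-8 weeks old, received a single gastric-gavage dose of [14C]sunitinib L-malate at 20 mg/kg (15 mg freebase/kg, 100 µCi/kg). One animal per sex killed by CO2 at 3, 6, 24, 72 and 168 h, then frozen in CO2/hexane. 30 µm sagittal sections were cut and freeze-dried. Radioactivity per gram quantified by whole-body autoradiography using regression against standards. LOQ 0.04–0.06 µg freebase equiv/g.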

[14] = Drug concentration in female Lister Hooded pigmented rat preputial gland assessed as radioactivity per gram of tissue at 20 mg/kg administered as single dose via gastric gavage measured after 24 hrs by autoradiographic analysis; type: ADME, organism-based; design: dose 20 mg/kg, dosed compound name [14C]Sunitinib; settings: in vivo, po; how it was run: as §2
Stomach = assay: Drug concentration in male Lister Hooded pigmented rat stomach assessed as radioactivity per gram of tissue at 20 mg/kg administered as single dose via gastric gavage measured after 168 hrs by autoradiographic analysis; type: ADME, organism-based; design: dose 20 mg/kg, dosed compound name [14C]Sunitinib; settings: in vivo, po
Kidney = assay: Drug concentration in male albino rat kidney assessed as radioactivity per gram of tissue at 20 mg/kg administered as single dose via gastric gavage measured after 3 hrs by autoradiographic analysis; type: ADME, organism-based; design: dose 20 mg/kg, dosed compound name [14C]Sunitinib; settings: in vivo, po
[15] = Drug concentration in male albino rat testis assessed as radioactivity per gram of tissue at 20 mg/kg administered as single dose via gastric gavage measured after 72 hrs by autoradiographic analysis; type: ADME, organism-based; design: dose 20 mg/kg, dosed compound name [14C]Sunitinib; settings: in vivo, po
[16] = Drug concentration in male albino rat skeletal muscle assessed as radioactivity per gram of tissue at 20 mg/kg administered as single dose via gastric gavage measured after 3 hrs by autoradiographic analysis; type: ADME, organism-based; design: dose 20 mg/kg, dosed compound name [14C]Sunitinib; settings: in vivo, po
[17] = Drug concentration in female albino rat bladder assessed as radioactivity per gram of tissue at 20 mg/kg administered as single dose via gastric gavage measured after 6 hrs by autoradiographic analysis; type: ADME, organism-based, Urinary bladder; design: dose 20 mg/kg, dosed compound name [14C]Sunitinib; settings: in vivo, po; how it was run: as §3

CCN(CC)CCNC(=O)c1c(C)[nH]c(/[14CH]=C2\C(=O)Nc3ccc(F)cc32)c1C.O=C(O)C[C@H](O)C(=O)O
Cmax (Cynomolgus monkey [1]): 243 ngequiv/ml | Radiolabel recovery [2]: 0.3 ugequiv | Radiolabel recovery [3]: 0.06 ugequiv | Radiolabel recovery (Cynomolgus monkey [4]): 94.1% | Radiolabel recovery [5]: 23.98 ugequiv | Radiolabel recovery (Lung [6]): 28.98 ugequiv | Radiolabel recovery (Adrenal): 4.3 ugequiv | Radiolabel recovery [7]: 124.52 ugequiv | Radiolabel recovery (Lung [8]): 2.79 ugequiv | Radiolabel recovery [9]: 2.65 ugequiv | Radiolabel recovery [10]: 73.04 ugequiv | Radiolabel recovery [11]: 18.4 ugequiv | Radiolabel recovery (Heart): 7.31 ugequiv | Radiolabel recovery [12]: 5.79 ugequiv | AUC (Homo sapiens): 2537.1 ng.Eq.hr/ml | AUC (Rattus norvegicus): 82039 ng.Eq.hr/ml | Radiolabel recovery [13]: 0.24 ugequiv | Radiolabel recovery (Blood): 0.19 ugequiv | Radiolabel recovery [14]: 4.5 ugequiv | Radiolabel recovery (Stomach): 0.06 ugequiv | Radiolabel recovery (Kidney): 13.24 ugequiv | Radiolabel recovery [15]: 0.39 ugequiv | Radiolabel recovery [16]: 2.92 ugequiv | Radiolabel recovery [17]: 6.2 ugequiv
